The results in this text go back to ChEMBL document CHEMBL4513216, “Probing the Open Global Health Chemical Diversity Library for Multistage-Active Starting Points for Next-Generation Antimalarials” (ACS Infect Dis, 2020).

A short description of the data set: Toxicity liver stage against HepG2, at 10uM. To be noted: human, HepG2-A16-CD81EGFP cells; read-out: INHIBITION
It is filed as cell-based. Also on record: test concentration 10 uM, cell line HepG2-A16-CD81EGFP. The method, boiled down:
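Uninfected HepG2-A16-CD81EGFP cells, 3 × 10^3 per well, 1536-well, plated on prespotted compound at 10 μM final, parasite-free screening media added to match infected plates; puromycin 10 μM positive, DMSO 0.5% negative; run in parallel with 48 h PbLuc assay at 37 °C, 5% CO2; viability by CellTiter-Glo luminescence, normalized to controls.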

As for `CCC(C)(C)NC(=O)Cn1cc(C(N)=O)c(-c2ccccc2)n1`, the cytotoxicity at 10 µM is -6.84%. On to `COc1ccccc1-c1cc(NC(=O)CC2CCS(=O)(=O)C2)[nH]n1` (stereo not given), for which the cytotoxicity at 10 µM was -113%. As to `Cc1ccc(-c2nc(CN3CCCC3Cn3cncn3)cs2)o1` (stereo not given), the cytotoxicity at 10 µM is -7.88%. To `c1ccc(OCc2n[nH]c3c2CN(CC2CC2)C3)nc1` belongs 7.49%; to `CCn1ncc2c(C(F)(F)F)cc(-c3ccn(C)n3)nc21`, 4.75%; to `O=C(NCCN1CCCCCC1=O)NCc1ccc(Cl)s1`, -1.08%. Consider `O=C(c1c(F)cccc1F)N1CCOCC1`, for which the cytotoxicity at 10 µM was 5.33%.

As for `CCN(C(=O)c1ccc(-c2ccccc2)nc1C)C1CC(=O)NC1=O` (stereo not given), the cytotoxicity at 10 µM was -4.18%.

As for `CCc1nn(C)c(Cl)c1CN1CCC(Cc2nncn2C)CC1`, the cytotoxicity at 10 µM is -1.52%. To `CC(C)NC(=O)[C@@H]1CCO[C@@H]2CCN(c3ncccn3)C[C@H]21` belongs -7.6%. To `CCC(=O)N1CCN(CCn2cccn2)c2ncccc2C1` belongs -106%. The result for `CC(C)(C)OC(=O)N1CC(CC(=O)NCc2ccnc(C3CC3)c2)C1` reads 5.54%; that for `Cn1cc(CCC(=O)NS(=O)(=O)N2CCCc3ccccc32)cn1`, 14.6%; that for `CCCn1ccnc1CN1CCN(C2CCOCC2)CC(C(N)=O)C1` (stereo not given), -24.4%. With `CCOCCNS(=O)(=O)c1ccc2c3c1CCCN3C(=O)CO2`, the cytotoxicity at 10 µM is 7.9%.

Take `Cc1cnn(C2CCCN(C(=O)c3cc(Cl)c4c(c3)OCO4)C2)c1` (stereo not given): the cytotoxicity at 10 µM is -5.25%. To `Cc1ccc(CN2CC[C@@H]3[C@@H](CO[C@H]3CN3CCN(C)CC3)C2)cc1` belongs -2.74%; to `CCn1c(C)nnc1SCCNc1cc(N2CCOCC2)ncn1`, 0.801%. To `Cn1cc(C2COC3(CCN(C(=O)c4ccc(F)cc4)CC3)C2)cn1` (stereo not given) belongs 8.31%. Regarding `O=C(C1CC(=O)N(c2ccccc2Br)C1)N1CCN(CC(F)(F)F)CC1` (stereo not given), the cytotoxicity at 10 µM stood at 7.29%.

As for `Cc1ccc(F)cc1C(=O)N1C[C@@H](CN2CCOCC2)[C@@H](CO)C1`, the cytotoxicity at 10 µM was -6.2%. Take `CC(C)c1cc(C(=O)N2CCCC2c2nc(-c3ccccc3)no2)[nH]n1` (stereo not given): the cytotoxicity at 10 µM was -4.5%. To `CC(C(N)=O)N(C)CCCc1cc(-c2ccccc2)no1` (stereo not given) belongs -5.01%; to `NC(=O)NCC(=O)N1C[C@@H]2CC[C@H]1CN(Cc1ccccc1)C2`, -13.4%. The result for `Cc1cc(-c2nc(-c3cccc(CN4CCOCC4)c3)no2)no1` reads -7.33%; that for `COCCN(Cc1cccc(O)c1)Cc1ccccc1F`, 4.73%.

Regarding `CCO[C@H]1COC[C@@H]1NC(=O)CCc1nc(-c2ccccc2)no1`, the cytotoxicity at 10 µM came to 15.8%. The result for `CN(CC1CC1)c1ccc2ccc(C(=O)NC3CCCCC3)cn12` reads -0.567%; that for `Cc1cc(C(=O)N2CCCC(C)C2)ccc1NCc1nc(C2CC2)no1` (stereo not given), -8.38%. The result for `Cc1cnc2n(c1=O)CC(C(=O)Nc1ccccc1Cl)CS2` (stereo not given) reads -10.7%. To `Cc1cnc(N2C[C@@H]3CN(Cc4ccco4)CCC[C@]3(C(=O)O)C2)nc1` belongs 7.25%; to `COc1ccc(CN2C[C@@H]3COC[C@H](N4CCN(C)CC4)[C@@H]3C2)cc1`, -85.6%; to `CNc1nc(C(=O)N2CCCCC2c2ccc(CN(C)C)cc2)cs1` (stereo not given), -2.86%. `Cc1ncc(-c2ccnc(NC3CC3)n2)c(-c2cccnc2)n1`: the cytotoxicity at 10 µM was -14.2%. For the molecule `COCCC(=O)N(CCC#N)c1ccc(C)c(C)c1`, the cytotoxicity at 10 µM was found to be 3.43%.

For `CC(C)NC(=O)NCCn1cnc(C2CCCC2)cc1=O`, the cytotoxicity at 10 µM is -0.373%. Turning to `Cn1ccc(C(=O)NCc2cccc(NC(=O)C3CCC3)c2)cc1=O`, the cytotoxicity at 10 µM was -10%. As for `COCCN1CCCc2sc(C(=O)NCC3CCCO3)nc21` (stereo not given), the cytotoxicity at 10 µM was 5.96%.

For `CCC(NC(=O)CNC(=O)OC)c1cc(F)ccc1F` (stereo not given), the cytotoxicity at 10 µM was -5.03%.

As for `CN(CCCSc1ccccc1)C(=O)Cn1ncc(N(C)C)cc1=O`, the cytotoxicity at 10 µM is 0.0227%. The result for `CCn1c(CN(C)C)nnc1C1CCN(Cc2cccc(OC)c2)CC1` reads -13.6%; that for `COc1cccn(CC(=O)N2CCCC3(CCOCC3)C2)c1=O`, 8.78%. As for `CCCc1nc(C(=O)N2C[C@H](CO)C[C@H](CN3CCOCC3)C2)cs1`, the cytotoxicity at 10 µM came out at 3.79%. The result for `COc1cc2c(cc1OC)S(=O)(=O)N(Cc1cnn(C)c1)C2=O` reads 12.6%; that for `NS(=O)(=O)c1ccc(NC(=O)CSc2ccc3c(c2)CCC3)cc1`, -9.06%. Regarding `CCOC(C)c1noc(CN2CCN(Cc3cccnc3)CC2)n1` (stereo not given), the cytotoxicity at 10 µM is -4.55%.

For `CCCOc1cc(CNC(=O)Nc2ccccn2)ccn1`, the cytotoxicity at 10 µM is -2.25%. As to `Cn1nc(CNC(=O)CN2C(=O)CCC2=O)cc1C1CC1`, the cytotoxicity at 10 µM is 2.89%. To `CCn1ccnc1CN1CCN(CC(=O)NC2CCOCC2)CC1` belongs -6.22%; to `CN(C)C(=O)NC1COC2(CCN(Cc3nccn3C)CC2)C1` (stereo not given), 9.48%. To `CCN1CCCC(c2c(-c3ccccc3)ncn2CCc2c[nH]cn2)C1` (stereo not given) belongs -10.9%.

`CC(C)Oc1cccc2c1c(NC(=O)CN(C)C)nn2CC(F)(F)F`: the cytotoxicity at 10 µM is -9.69%. Regarding `Cc1nc(CN2CCCC(N(C)Cc3cnc(C)s3)C2)no1` (stereo not given), the cytotoxicity at 10 µM was determined as 2.76%.

Regarding `CCc1nc(CN2CCOC(CNc3cccnn3)C2)cs1` (stereo not given), the cytotoxicity at 10 µM is -11%.

Regarding `CCCn1c(C)c(CC(=O)NCC(N)=O)c2c1CC(C)(C)CC2=O`, the cytotoxicity at 10 µM stood at 2.03%. The result for `Cc1nc(C)n(CCNC(=O)C2(C)CC(c3ccccc3)=NO2)n1` (stereo not given) reads 7.92%; that for `N#Cc1ccc(N2CCC3(CCC(=O)N3Cc3ccncc3)CC2)nc1`, -109%; that for `CC(C)c1cc(C(=O)N(c2ccc(F)cn2)C2CCOCC2)on1`, -9.01%. As to `CC(=O)c1cc(CN2CCCCC2c2nc3cc(F)ccc3[nH]2)cs1` (stereo not given), the cytotoxicity at 10 µM was -1.08%. `Cn1c(SCc2noc(-c3ccsc3)n2)nnc1C1CCS(=O)(=O)C1` (stereo not given): the cytotoxicity at 10 µM was found to be 3.39%. The result for `O=C(C1CC1)N1C[C@@H](F)[C@@H](OCc2nc3ccccc3o2)C1` reads -1.94%; that for `O=c1c2ccccc2nc2n1CCC2O` (stereo not given), 7.68%; that for `c1cnc(N2CCC(C3CCN(CCCn4cccn4)C3)CC2)nc1` (stereo not given), 7.5%. Regarding `Fc1ccc(C2(CNC3=NCCN3)CCCC2)cc1`, the cytotoxicity at 10 µM was determined as 12.9%. To `COc1c(CNC2CCOc3c(Cl)cccc32)c(C(C)C)nn1C` (stereo not given) belongs 2.25%; to `c1ccc(CN2CCCC(c3nccnc3-n3ccnc3)C2)cc1` (stereo not given), -4.56%.

`O=C(c1ccoc1)N1CCCC2(CCC(=O)N2Cc2cccnc2)C1` (stereo not given): the cytotoxicity at 10 µM was -4.41%.

Take `CCC(O)CN(Cc1ccccc1)S(=O)(=O)c1cnc(C)s1` (stereo not given): the cytotoxicity at 10 µM was -42.5%. The result for `CN1[C@H](CN2CCCC2)C[C@@H]2CN(C(=O)Cc3ccsc3)CC[C@@H]21` reads -3.45%.

As for `CCSc1cc(C(=O)N(C(C)C)C2CC2)ccn1`, the cytotoxicity at 10 µM was 6.27%. For the molecule `Cc1ccc(F)cc1S(=O)(=O)NCc1cccc(CS(C)(=O)=O)c1`, the cytotoxicity at 10 µM is -10.6%. Regarding `O=C(c1cscn1)N1CC[C@@H]2[C@@H]1CCN2CC1CCOC1` (stereo not given in full), the cytotoxicity at 10 µM is -2.36%. With `O=C(CCC(=O)N1CCOCC1)NCc1cccnc1-n1cccn1`, the cytotoxicity at 10 µM was -3.65%.

With `CCOC1COC2(CCN(Cc3ccc(C)c(C)c3)CC2)C1` (stereo not given), the cytotoxicity at 10 µM was -11.2%.

Regarding `O=C(NCc1ccccc1)[C@H]1C[C@H]2CN(S(=O)(=O)C3CC3)C[C@@H]1O2`, the cytotoxicity at 10 µM was 1.59%. On to `CN(C)Cc1ccc(C2CCCCN2C(=O)c2cccc(CO)n2)cc1` (stereo not given), for which the cytotoxicity at 10 µM is -16.9%.

As for `Cn1cccc1C(O)CNC(=O)c1ccc(C(F)(F)F)cc1` (stereo not given), the cytotoxicity at 10 µM worked out at 2.9%.

For the molecule `c1cc(CN2CCC3(CC2)COC(COCC2CC2)C3)ccn1` (stereo not given), the cytotoxicity at 10 µM is -0.443%. To `O=C(CCNC(=O)c1ccccc1F)NCCNc1cccnc1` belongs -7.55%; to `COc1ccc2c(c1)c(-c1nc(N(C)C)ncc1CN)cn2C`, 7.43%. Regarding `Cc1cc(NC(=O)N2CCN(C)CC2C)n(C)n1` (stereo not given), the cytotoxicity at 10 µM was 9.92%.

Take `COc1cc2c(cc1CN1C[C@@H](CN3CCOCC3)[C@@H](CO)C1)CCC2`: the cytotoxicity at 10 µM is -2.37%. To `Cc1oncc1C(=O)N1CC[C@H]2[C@@H]1CCC(=O)N2CC1CC1` belongs 6.42%. Take `Fc1ccc2[nH]c(C3CCCN3Cc3c[nH]cn3)nc2c1` (stereo not given): the cytotoxicity at 10 µM turned out to be 0.786%.

For the molecule `CCc1noc(CNc2ccc(CC(=O)N3CCSCC3)cc2)n1`, the cytotoxicity at 10 µM worked out at 3.73%. For `Cc1nc(C)n(CC2CCCN(CC3CCCCC3)C2)n1` (stereo not given), the cytotoxicity at 10 µM is 2.04%.

For the molecule `c1csc(CN2CCCn3cnc(COCC4CC4)c3C2)n1`, the cytotoxicity at 10 µM stood at 9.7%. Consider `CN1CC[C@H](N(Cc2ccccc2)Cc2ccccc2)C[C@H](O)C1`, for which the cytotoxicity at 10 µM is -5.96%. To `CCN(CCn1cccn1)C(=O)CN1C(=O)OC[C@@H]1c1ccccc1` belongs -12.1%.

With `O=C(COC1CCCCC1)NS(=O)(=O)c1ccc2c(c1)OCCCO2`, the cytotoxicity at 10 µM was determined as 3.85%.

For the molecule `COCC1c2c(cnn2CC2CC2)CCN1Cc1ccsc1` (stereo not given), the cytotoxicity at 10 µM is 6.75%.

As to `O=C(CCc1cccs1)N1CCC(Nc2cccnn2)CC1`, the cytotoxicity at 10 µM is -10.5%. The result for `CCC[C@@H]1CN(C(=O)c2ccccc2-c2ccccc2)C[C@H]1N(C)C` reads 2.16%; that for `Cc1nc(CCC(=O)NCC(N)=O)cc(C2CCNCC2)n1`, -3.03%.

As to `O=C(COCc1ccccc1)NCc1ccc(O)c(F)c1`, the cytotoxicity at 10 µM was 1.05%.
